Experimental data taken from ChEMBL document CHEMBL1142977, “1,4-benzodiazepines as inhibitors of respiratory syncytial virus. The identification of a clinical candidate” (J Med Chem, 2007).
≈ marks a conversion by molar mass, not a printed value.

How the values were obtained:
[1] = Aqueous solubility at pH 7.0; format: physicochemical
[2] = system: Respiratory syncytial virus; assay: Antiviral activity against RSV RSS in Hep2 cells by ELISA; format: functional, organism-based, HEp-2; details: for IC50: human respiratory syncytial virus, RSS, HEp-2
Procedure, shortened: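 HEp-2 cells infected with RSV RSS strain and exposed to compound for 3 days at 37 °C. Monoclonal antibodies to RSV F, N and P proteins were detected with an enzyme-linked secondary antibody. Substrate conversion to a coloured product was read by optical density, and IC50 was derived.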

[3] = system: Respiratory syncytial virus; assay: Antiviral activity against RSV RSS in Hep2 cells by XTT assay; format: functional, organism-based, HEp-2; details: for IC50: human respiratory syncytial virus, RSS, HEp-2
Procedure, shortened: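 HEp-2 cells infected with RSV RSS strain in the presence of compound, incubated 6 days at 37 °C. Residual viability was read by XTT metabolism to a coloured product, and IC50 was derived.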

[4] = system: Respiratory syncytial virus; assay: Antiviral activity against RSV RSS in Hep2 cells by plaque assay; format: functional, organism-based, HEp-2; details: for IC50: human respiratory syncytial virus, RSS, HEp-2
Procedure, shortened: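 HEp-2 monolayers infected with RSV RSS strain and allowed 2 h adsorption. Compound was then added in medium with 0.6% agarose and incubated 5 days at 37 °C. Monolayers were fixed, the overlay removed, and plaques stained with methylene blue.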

[5] = Cytotoxicity against RSV RSS infected Hep2 cells by XTT assay; format: cell-based; details: human, hep-2
Procedure, shortened: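 Same XTT format (HEp-2 cells, 6 days at 37 °C, XTT read-out) run in parallel without virus. TD50 is the concentration giving 50% cell death in the absence of virus.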

[6] = Cytotoxicity against RSV RSS infected Hep2 cells by plaque assay; format: cell-based; details: human, hep-2
[7] = Cytotoxicity against RSV RSS infected Hep2 cells by ELISA; format: cell-based; details: human, hep-2
[8] = Half life in rat at 5 mg/kg, po; details: in vivo
[9] = Volume of distribution in rat at 5 mg/kg, iv; format: ADME, organism-based; parameters: dose 5 mg/kg, route intravenous; details: in vivo, read-out: Vss
Procedure, shortened: (§1)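 Rat, single intravenous dose of 5 mg/kg, n = 3. Parameters were derived from plasma concentrations.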

[10] = Fraction unbound ligand in rat serum; format: ADME, cell-free
in vivo [11] = details: rat, plasma, iv, 5 mg/kg
[12] = Cmax in rat at 5 mg/kg, po; format: ADME, organism-based; parameters: dose 5 mg/kg, route oral; details: in vivo
Procedure, shortened: (§2)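 Rat, oral dose of 5 mg/kg in a lipid-based formulation, n = 3. Bioavailability was calculated relative to the 5 mg/kg intravenous dose.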

Cytochrome P450 3A4 = Cytochrome P450 3A4 (Homo sapiens, UniProt P08684); assay: Inhibition of CYP3A4; format: ADME
Chain of Cytochrome P450 3A4 (P08684 whole entry, canonical isoform): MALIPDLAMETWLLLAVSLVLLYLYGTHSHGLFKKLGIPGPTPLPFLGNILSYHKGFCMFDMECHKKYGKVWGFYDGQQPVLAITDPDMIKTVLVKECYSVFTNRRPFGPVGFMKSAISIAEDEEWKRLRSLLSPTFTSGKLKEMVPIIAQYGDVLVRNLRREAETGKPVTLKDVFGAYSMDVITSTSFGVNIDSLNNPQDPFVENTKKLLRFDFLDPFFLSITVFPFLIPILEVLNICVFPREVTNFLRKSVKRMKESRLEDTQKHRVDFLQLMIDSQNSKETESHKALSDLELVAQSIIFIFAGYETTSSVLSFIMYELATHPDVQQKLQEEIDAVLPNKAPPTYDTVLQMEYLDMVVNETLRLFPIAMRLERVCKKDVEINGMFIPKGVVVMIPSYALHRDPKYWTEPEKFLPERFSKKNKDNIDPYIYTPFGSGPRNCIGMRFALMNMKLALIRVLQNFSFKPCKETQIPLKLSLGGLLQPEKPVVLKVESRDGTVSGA
Procedure, shortened: (§3)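 CYP inhibition was assessed as an effect on the metabolism of isoform-specific probe substrates for CYP3A4, 1A2, 2D6, 2C9 and 2C19.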

Cytochrome P450 2C19 = Cytochrome P450 2C19 (Homo sapiens, UniProt P33261); assay: Inhibition of CYP2C19; format: ADME; procedure, shortened: as §3
Chain of Cytochrome P450 2C19 (P33261 whole entry): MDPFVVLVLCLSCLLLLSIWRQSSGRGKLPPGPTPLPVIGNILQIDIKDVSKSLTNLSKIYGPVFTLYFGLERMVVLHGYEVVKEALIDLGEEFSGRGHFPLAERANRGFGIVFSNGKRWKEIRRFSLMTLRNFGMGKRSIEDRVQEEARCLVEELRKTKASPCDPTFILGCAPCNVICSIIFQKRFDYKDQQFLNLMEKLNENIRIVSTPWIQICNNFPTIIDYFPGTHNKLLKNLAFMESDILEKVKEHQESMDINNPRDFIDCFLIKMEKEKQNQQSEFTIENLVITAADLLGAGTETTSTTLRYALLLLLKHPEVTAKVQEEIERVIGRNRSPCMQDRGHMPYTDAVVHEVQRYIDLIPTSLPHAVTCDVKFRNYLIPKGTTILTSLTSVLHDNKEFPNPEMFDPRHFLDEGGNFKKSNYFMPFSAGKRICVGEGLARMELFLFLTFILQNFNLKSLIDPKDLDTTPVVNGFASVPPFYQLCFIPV

[13] = Oral bioavailability in rat at 5 mg/kg, po in lipid based formulation; format: ADME, organism-based; details: in vivo; procedure, shortened: as §2
Cytochrome P450 2D6 = Cytochrome P450 2D6 (Homo sapiens, UniProt P10635); assay: Inhibition of CYP2D6; format: ADME; procedure, shortened: as §3
Chain of Cytochrome P450 2D6 (P10635 whole entry): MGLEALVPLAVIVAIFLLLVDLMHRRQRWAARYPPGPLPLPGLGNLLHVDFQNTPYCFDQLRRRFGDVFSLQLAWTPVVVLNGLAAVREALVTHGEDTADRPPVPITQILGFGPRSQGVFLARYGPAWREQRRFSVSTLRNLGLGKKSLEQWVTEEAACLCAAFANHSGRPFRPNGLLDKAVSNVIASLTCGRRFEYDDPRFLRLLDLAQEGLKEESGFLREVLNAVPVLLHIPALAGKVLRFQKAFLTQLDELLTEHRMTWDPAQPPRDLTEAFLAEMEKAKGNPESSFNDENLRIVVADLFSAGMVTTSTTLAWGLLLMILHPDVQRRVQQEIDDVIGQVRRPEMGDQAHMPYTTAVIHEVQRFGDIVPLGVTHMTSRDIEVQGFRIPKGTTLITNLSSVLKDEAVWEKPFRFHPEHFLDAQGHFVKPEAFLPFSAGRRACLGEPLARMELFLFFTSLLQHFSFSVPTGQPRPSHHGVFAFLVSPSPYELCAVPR

Cytochrome P450 2C9 = Cytochrome P450 2C9 (Homo sapiens, UniProt P11712); assay: Inhibition of CYP2C9; format: ADME; procedure, shortened: as §3
Chain of Cytochrome P450 2C9 (P11712 whole entry): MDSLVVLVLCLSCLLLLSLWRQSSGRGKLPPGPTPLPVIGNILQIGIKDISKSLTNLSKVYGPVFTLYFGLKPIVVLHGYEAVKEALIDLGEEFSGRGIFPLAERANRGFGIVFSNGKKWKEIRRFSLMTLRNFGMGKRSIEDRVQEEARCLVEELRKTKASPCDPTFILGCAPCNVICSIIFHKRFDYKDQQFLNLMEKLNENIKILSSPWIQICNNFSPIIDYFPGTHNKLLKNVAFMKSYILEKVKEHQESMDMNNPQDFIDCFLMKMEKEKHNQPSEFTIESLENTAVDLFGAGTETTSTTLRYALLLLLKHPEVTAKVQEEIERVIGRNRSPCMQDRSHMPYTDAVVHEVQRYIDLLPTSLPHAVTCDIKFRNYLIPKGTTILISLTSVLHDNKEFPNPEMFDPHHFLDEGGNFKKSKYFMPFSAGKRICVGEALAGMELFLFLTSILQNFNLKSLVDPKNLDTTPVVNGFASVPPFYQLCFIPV

[14] = Fraction unbound ligand in human serum; format: ADME, cell-free
[15] = Apparent permeability coefficient assessed using MDCK cells; format: ADME, cell-based, Canis lupus familiaris; details: dog
[16] = Cmax in rat at 5 mg/kg, iv; format: ADME, organism-based; parameters: dose 5 mg/kg, route intravenous; details: in vivo; procedure, shortened: as §1
in vivo [17] = details: rat, plasma, po, 5 mg/kg
Cytochrome P450 1A2 = molecular target: T1, Cytochrome P450 1A2 (Homo sapiens, UniProt P05177); assay: Inhibition of CYP1A2; format: ADME; procedure, shortened: as §3
T1 sequence (P05177 whole entry): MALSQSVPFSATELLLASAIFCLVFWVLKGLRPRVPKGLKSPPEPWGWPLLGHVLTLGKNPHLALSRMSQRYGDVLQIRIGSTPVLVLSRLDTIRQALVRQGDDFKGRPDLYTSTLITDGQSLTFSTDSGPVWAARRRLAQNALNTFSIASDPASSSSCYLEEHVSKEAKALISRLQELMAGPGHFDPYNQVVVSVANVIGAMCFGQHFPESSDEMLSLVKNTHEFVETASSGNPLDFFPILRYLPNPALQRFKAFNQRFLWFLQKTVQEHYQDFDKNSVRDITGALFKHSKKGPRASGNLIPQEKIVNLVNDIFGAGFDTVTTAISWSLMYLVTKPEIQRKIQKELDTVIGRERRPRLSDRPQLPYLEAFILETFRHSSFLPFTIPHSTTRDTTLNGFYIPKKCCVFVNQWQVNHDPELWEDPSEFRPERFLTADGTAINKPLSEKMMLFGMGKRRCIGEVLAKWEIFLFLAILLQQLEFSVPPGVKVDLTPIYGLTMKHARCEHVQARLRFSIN

[18] = Fraction unbound ligand in dog serum; format: ADME, cell-free, Canis lupus familiaris
Serum [19] = assay: Protein binding in dog serum; format: ADME, cell-free, Canis lupus familiaris
Serum [20] = assay: Protein binding in human serum; format: ADME, cell-free
Serum [21] = assay: Protein binding in rat serum; format: ADME, cell-free
[22] = Oral bioavailability in rat at 5 mg/kg, po in 1% CMC suspension; format: ADME, organism-based; details: in vivo
Procedure, shortened: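 Rat, oral dose of 5 mg/kg given as a suspension in 1% carboxymethylcellulose. Bioavailability was estimated relative to intravenous dosing.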

[23] = Half life in rat at 5 mg/kg, iv; details: in vivo

O=C(N[C@H]1N=C(c2ccccc2)c2ccccc2NC1=O)c1ccc(N2CCOCC2)cc1Cl
solubility [1]: 0.9 µg/mL (≈ 1.89 µM) | TD50 [2]: >50 µM | IC50 [2]: 1.5 µM | TD50 [3]: >50 µM | IC50 [3]: 1.4 µM | TD50 [4]: >50 µM | IC50 [4]: 0.8 µM

O=C(CN1C(=O)[C@@H](NC(=O)Nc2ccccc2F)N=C(c2ccccc2)c2ccccc21)Nc1ccncc1
TD50 [3]: >50 µM | IC50 [3]: 14.2 µM

O=C(N[C@H]1N=C(c2ccccc2)c2ccccc2NC1=O)c1cc(F)ccc1N1CCS(=O)(=O)CC1
TD50 [3]: >50 µM | IC50 [3]: 0.7 µM

COc1cc([N+](=O)[O-])ccc1C(=O)N[C@H]1N=C(c2ccccc2)c2ccccc2NC1=O
TD50 [2]: >50 µM | IC50 [2]: 1 µM | TD50 [3]: >50 µM | IC50 [3]: 0.9 µM | TD50 [4]: >50 µM | IC50 [4]: 0.5 µM

COc1cc([N+](=O)[O-])ccc1C(=O)N[C@@H]1N=C(c2ccccc2)c2ccccc2NC1=O
TD50 [3]: >50 µM | IC50 [3]: 21.2 µM

O=C(N[C@H]1N=C(c2ccccc2)c2ccccc2NC1=O)c1cccnc1N1CCOCC1
TD50 [3]: >50 µM | IC50 [3]: 2.9 µM

O=C(Nc1ccccc1F)N[C@H]1N=C(c2ccccc2)c2ccccc2N(CC(=O)N2CCOCC2)C1=O
TD50 [3]: >50 µM | IC50 [3]: > 50 µM

O=C(N[C@H]1N=C(c2ccccc2)c2ccccc2NC1=O)c1ccc(F)cc1N1CCCCC1
TD50 [3]: >50 µM | IC50 [3]: 7.5 µM

COc1cc(S(C)(=O)=O)ccc1C(=O)N[C@H]1N=C(c2ccccc2)c2ccccc2NC1=O
solubility [1]: 22 µg/mL (≈ 47.5 µM) | TD50 [2]: >50 µM | IC50 [2]: 0.6 µM | TD50 [3]: >50 µM | IC50 [3]: 0.5 µM | TD50 [4]: >50 µM | IC50 [4]: 0.5 µM

O=C(NC1N=C(c2ccccc2)c2ccccc2NC1=O)C1CCCCC1 (stereo not given)
TD50 [3]: >50 µM | IC50 [3]: 12.6 µM

O=C(N[C@H]1N=C(c2ccccc2)c2ccccc2NC1=O)C1CCCCC1
TD50 [3]: >50 µM | IC50 [3]: 3.3 µM

O=C(N[C@H]1N=C(c2ccccc2)c2ccccc2NC1=O)c1cc(Cl)ccc1N1CCS(=O)(=O)CC1
TD50 [3]: >50 µM | IC50 [3]: 2.2 µM

O=C(Nc1ccccc1F)N[C@@H]1N=C(c2ccccc2)c2ccccc2NC1=O
Activity [5]: Non-toxic | Activity [6]: Non-toxic | Activity [7]: Non-toxic | TD50 [3]: >50 µM | IC50 [3]: 27.8 µM

CCNC(=O)CN1C(=O)[C@@H](NC(=O)Nc2ccccc2F)N=C(c2ccccc2)c2ccccc21
TD50 [3]: >50 µM | IC50 [3]: > 50 µM

O=C(N[C@@H]1N=C(c2ccccc2)c2ccccc2NC1=O)C1CCCCC1
TD50 [3]: >50 µM | IC50 [3]: > 50 µM

O=C(Nc1ccccc1F)N[C@H]1N=C(c2ccccc2)c2ccccc2NC1=O [RSV-604]
half-life [8]: 2.6 h | Vd [9]: 2.2 L/kg | fraction unbound [10]: 0.05 | AUC(0-inf) (in vivo [11]): 11700 ng·h/mL | Cmax [12]: 910 ng/mL | Activity [5]: Non-toxic | Activity (Cytochrome P450 3A4): Not Active | Activity (Cytochrome P450 2C19): Not Active | bioavailability [13]: > 90% | Activity [6]: Non-toxic | solubility [1]: 4.1 µg/mL (≈ 10.6 µM) | Activity (Cytochrome P450 2D6): Not Active | Activity (Cytochrome P450 2C9): Not Active | fraction unbound [14]: 0.05 | Activity [7]: Non-toxic | TD50 [2]: >50 µM | IC50 [2]: 1.4 µM | Papp [15]: 13 ×10⁻⁶ cm/s | Cmax [16]: 3300 ng/mL | AUC(0-inf) (in vivo [17]): 10900 ng·h/mL | Activity (Cytochrome P450 1A2): Not Active | fraction unbound [18]: 0.05 | Activity (Serum [19]): 95% | TD50 [3]: >50 µM | IC50 [3]: 0.9 µM | Activity (Serum [20]): 95% | TD50 [4]: >50 µM | IC50 [4]: 0.7 µM | Activity (Serum [21]): 95% | bioavailability [22]: < 40% | half-life [23]: 3.8 h

O=C(Nc1ccccc1F)NC1N=C(c2ccccc2)c2ccccc2NC1=O (stereo not given)
Activity [5]: Non-toxic | Activity [6]: Non-toxic | Activity [7]: Non-toxic | TD50 [3]: >50 µM | IC50 [3]: 27.8 µM

COc1cc([N+](=O)[O-])ccc1C(=O)NC1N=C(c2ccccc2)c2ccccc2NC1=O (stereo not given)
TD50 [3]: >50 µM | IC50 [3]: 2 µM
